In assay [1] the target is Glutamate receptor ionotropic, NMDA 2C (Rattus norvegicus, UniProt Q00961). Kind of assay: Binding affinity of compound against Phencyclidine receptor by displacement of [3H]TCP. The following applies: read-out: Ki app. Put shortly:
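Membrane preparation incubated in triplicate with 2 nM [3H]TCP plus varying displacer levels in 5 mM Tris-HCl pH 7.4, 1 h, room temperature. Filtered on filters presoaked in 0.5% polyethylenimine, rinsed with Tris buffer, counted by liquid scintillation. Specific binding defined with 10 μM TCP. Mean ±SEM of at least three experiments.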
A general note: Displacement assays read how much labelled ligand stays bound in the presence of the test substance.

The test system of assay [2] is Rattus norvegicus. In words: The compound was tested for its stereotyped behavior after intracerebroventricular introduction in the rat. Format: functional. Put shortly: (§1)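 Sprague–Dawley rats (~200 g), caged singly, adapted ≥1 h, each used once. Intracerebroventricular dosing. Scored on the Sturgeon PCP rating scale immediately, at 2.5 and 5 min, then every 5 min until back to control. Dose–response built from peak-effect ratings, ≥18 rats per curve. ED50 (nmol/rat) and confidence limits by computerized Finney assay.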

In assay [3] the test system is Rattus norvegicus. Kind of assay: The compound was tested for ataxia after intracerebroventricular introduction in the rat. It is filed as functional. The method, boiled down:
as §1

pKi: −log10 of the molar value.

Glutamate receptor ionotropic, NMDA 2C, sequence (Q00961 whole entry): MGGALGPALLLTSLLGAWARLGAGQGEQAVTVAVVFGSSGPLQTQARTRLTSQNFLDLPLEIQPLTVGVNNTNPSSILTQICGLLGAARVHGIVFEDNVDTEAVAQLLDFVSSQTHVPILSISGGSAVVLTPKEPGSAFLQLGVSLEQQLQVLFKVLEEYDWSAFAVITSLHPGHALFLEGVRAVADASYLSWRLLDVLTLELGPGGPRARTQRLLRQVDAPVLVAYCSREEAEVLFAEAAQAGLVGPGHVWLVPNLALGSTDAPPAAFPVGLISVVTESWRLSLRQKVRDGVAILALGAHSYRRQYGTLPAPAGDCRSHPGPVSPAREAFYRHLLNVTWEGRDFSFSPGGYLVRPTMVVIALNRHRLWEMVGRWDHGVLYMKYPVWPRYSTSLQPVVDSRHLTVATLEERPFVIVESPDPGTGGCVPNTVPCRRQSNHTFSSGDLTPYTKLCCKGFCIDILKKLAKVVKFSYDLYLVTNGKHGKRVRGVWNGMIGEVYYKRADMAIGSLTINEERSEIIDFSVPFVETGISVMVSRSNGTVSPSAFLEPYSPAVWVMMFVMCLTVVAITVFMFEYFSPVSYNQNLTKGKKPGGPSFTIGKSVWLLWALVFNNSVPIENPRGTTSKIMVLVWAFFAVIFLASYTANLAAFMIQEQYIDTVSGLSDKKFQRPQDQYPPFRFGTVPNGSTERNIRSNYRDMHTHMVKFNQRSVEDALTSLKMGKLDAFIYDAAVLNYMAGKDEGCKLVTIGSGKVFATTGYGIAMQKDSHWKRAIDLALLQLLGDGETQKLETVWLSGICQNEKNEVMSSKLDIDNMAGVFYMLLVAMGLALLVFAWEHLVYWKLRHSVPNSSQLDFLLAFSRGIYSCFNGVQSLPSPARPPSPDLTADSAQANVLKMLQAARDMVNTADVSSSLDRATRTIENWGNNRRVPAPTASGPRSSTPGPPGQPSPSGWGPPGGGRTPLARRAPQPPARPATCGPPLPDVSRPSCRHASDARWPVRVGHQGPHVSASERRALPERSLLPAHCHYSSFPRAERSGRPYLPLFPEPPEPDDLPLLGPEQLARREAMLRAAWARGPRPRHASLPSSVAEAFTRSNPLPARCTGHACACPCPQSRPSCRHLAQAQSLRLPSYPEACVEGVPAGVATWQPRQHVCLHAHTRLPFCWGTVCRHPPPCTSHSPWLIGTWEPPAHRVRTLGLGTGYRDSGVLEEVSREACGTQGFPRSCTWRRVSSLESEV

Usually pKi stands for the negative decadic logarithm of the Ki, by convention in mol/L. Take `c1ccc([C@@H](C2CC3CC3C2)N2CCCCC2)cc1` (some centres undefined): the pKi in assay [1] is 6.17. Moreover, the ED50 was 0.31 µM in assay [2] and 0.3 µM in assay [3].

For the compound `c1ccc([C@H](C2CC3CC3C2)N2CCCCC2)cc1` (some centres undefined), the pKi in assay [1] was 6.20. Moreover, the ED50 was determined as 0.4 µM in assay [2] and 0.45 µM in assay [3].

Consider `c1ccc(C2(N3CCCCC3)CCCCC2)cc1` [PHENCYCLIDINE], for which the pKi in assay [1] was 7.04. Moreover, the ED50 in assay [2] was 0.15 µM; in assay [3], 0.21 µM.

For the origin of these results see ChEMBL document CHEMBL1124177, “Synthesis, configuration, and evaluation of two conformationally restrained analogues of phencyclidine” (J Med Chem, 1988).
